# Experimental data from different studies.
# Protocols differ between the studies behind these lines.
# AKR1B1: Aldo-keto reductase family 1 member B1 (AKR1B1, Homo sapiens, UniProt P15121)
# LATS2: Serine/threonine-protein kinase LATS2 (LATS2, Homo sapiens, UniProt Q9NRM7)
# LCK: Tyrosine-protein kinase Lck (LCK, Homo sapiens, UniProt P06239)
Compound,target,read-out,mode,technique,IC50 [µM]
COc1cc(/C=N/NC(=S)N/N=C/c2ccc(C=O)cc2)ccc1Oc1ccnc2cc(Cl)ccc12,AKR1B1,enzyme activity,inhibitor,absorbance,12.9
CC1CNCCC1(O)c1ccc(-c2ccnc3[nH]cc(F)c23)cc1 (stereo not drawn),LATS2,enzyme activity,inhibitor,radiometric,0.0056
COc1cc(/C=N/NC(=S)N/N=C/c2ccc(Br)cc2)ccc1Oc1ccnc2cc(Cl)ccc12,AKR1B1,enzyme activity,inhibitor,absorbance,8.82
Cc1cn([C@H]2C[C@H](OP(=O)(O)OC[C@H]3O[C@@H](n4cc(C)c(=O)[nH]c4=O)C[C@@H]3O)[C@@H](COP(=O)(O)OP(=O)(O)O)O2)c(=O)[nH]c1=O,"dgt (Salmonella enterica, UniProt A0A5H6DAK1)",enzyme activity,inhibitor,,19.7
Cc1cc(-c2ccnc3[nH]cc(F)c23)cc(F)c1[C@@]1(O)[C@H](C)CN(C(=O)CN)C[C@@H]1C,LATS2,enzyme activity,inhibitor,radiometric,0.0026
O=C(O[C@@H]1[C@@H](O)[C@H](Oc2cc(O)c3c(c2)O[C@H](c2ccccc2)CC3=O)O[C@@H]2COC(=O)c3cc(O)c(O)c(O)c3-c3c(cc(O)c(O)c3O)C(=O)O[C@@H]12)c1cc(O)c(O)c(O)c1,"Thioredoxin domain-containing protein 5 (TXNDC5, Homo sapiens, UniProt Q8NBS9)",enzyme activity,inhibitor,fluorescence,3.9
Cc1cc(-c2ccnc3[nH]cc(F)c23)cc(F)c1[C@@]1(O)[C@H](C)CN(C2CCS(=O)(=O)CC2)C[C@@H]1C,LATS2,target engagement in cells,,BRET,0.036
Cc1cc(-c2cc(O)ccc2Cl)cc2nnc(Nc3ccc(OCCN4CCCC4)cc3)nc12,LCK,cell-free assay,,,0.000292
COc1c(Cl)cccc1Nc1c(-c2ccncc2OC[C@@H]2COCCO2)[nH]c2c1C(=O)NCC2,LCK,enzyme activity,inhibitor,TR-FRET,1.12
COc1cc(/C=N/NC(=S)N/N=C/c2ccc(Cl)cc2)ccc1Oc1ccnc2cc(Cl)ccc12,AKR1B1,enzyme activity,inhibitor,absorbance,14.9
OC1(c2ccc(-c3ccnc4[nH]cc(F)c34)cc2)CCCNCC1 (stereo not drawn),LATS2,enzyme activity,inhibitor,radiometric,0.012
COc1cc(/C=N/NC(=S)NN=Cc2cccs2)ccc1Oc1ccnc2cc(Cl)ccc12,AKR1B1,enzyme activity,inhibitor,absorbance,19.7
Clc1ccc(Nc2ccncc2)cc1Cl,"Endonuclease 8-like 1 (NEIL1, Homo sapiens, UniProt Q96FI4)",enzyme activity,inhibitor,,> 99
COc1cc(/C=N/NC(=S)N/N=C/c2ccc(N(C)C)cc2)ccc1Oc1ccnc2cc(Cl)ccc12,AKR1B1,enzyme activity,inhibitor,absorbance,10.4
COc1cc(CN(CCN)C(=O)c2cccs2)ccc1OCc1ccccc1,"Transient receptor potential cation channel subfamily M member 8 (TRPM8, Homo sapiens, UniProt Q7Z2W7)",ion current,inhibitor,patch clamp,0.012
